Test results as given in ChEMBL document CHEMBL4130534, “Genomics-Driven Discovery of Chlorinated Cyclic Hexapeptides Ulleungmycins A and B from a Streptomyces Species” (2017).
≈ marks a conversion by molar mass, not a printed value. Square brackets hold non-standard residues; d marks the D form. Peptide text beside a SMILES is read from it. Trp(5-Cl) = N[C@@H](Cc1c[nH]c2ccc(Cl)cc12)C(=O)O; dAsn(3R-OH) = NC(=O)[C@H](O)[C@@H](N)C(=O)O; aIle = CC[C@@H](C)[C@H](N)C(=O)O; Orn = NCCC[C@H](N)C(=O)O

Legend:
Format in all cases: functional
Bacillus subtilis = assay: Antibacterial activity against Bacillus subtilis KCTC 1021 after 24 hrs by broth microdilution method; conditions: KCTC 1021, 24 h
Summary of the method: (§1)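 Broth microdilution in Mueller–Hinton broth. Strains grown to mid-log phase and diluted 1000-fold in the same medium. Cells at 10^5/mL, 0.2 mL/well. Test samples prepared in DMSO (final ≤0.05%), with 0.05% DMSO as vehicle control. Serial 2-fold dilutions, 24 h at 37 °C. Growth read as absorbance at 650 nm. MIC is the lowest concentration giving complete growth inhibition, done in triplicate.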

Escherichia coli = assay: Antibacterial activity against Escherichia coli CCARM 1356 after 24 hrs by broth microdilution method; conditions: CCARM 1356, 24 h; summary of the method: as §1
Staphylococcus aureus [1] = assay: Antibacterial activity against methicillin-resistant Staphylococcus aureus CCARM 3167 after 24 hrs by broth microdilution method; conditions: CCARM 3167, 24 h
Summary of the method: (§2)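 Broth microdilution in Mueller−Hinton broth. Strains grown to mid-log phase in the same medium and diluted 1000-fold, then inoculated at 10^5 cells/mL. Compounds dissolved in DMSO (final ≤0.05%) and tested as serial 2-fold dilutions; 0.05% DMSO as vehicle control. Incubated 24 h at 37 °C with growth read as absorbance at 650 nm. MIC taken as the lowest concentration completely inhibiting growth, in triplicate.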

Staphylococcus aureus [2] = assay: Antibacterial activity against quinolone-resistant Staphylococcus aureus CCARM 3505 after 24 hrs by broth microdilution method; conditions: CCARM 3505, 24 h; summary of the method: as §2
Staphylococcus aureus [3] = assay: Antibacterial activity against Staphylococcus aureus RN4220 after 24 hrs by broth microdilution method; conditions: RN4220, 24 h; summary of the method: as §2
Enterococcus faecalis = assay: Antibacterial activity against Enterococcus faecalis KCTC 5191 after 24 hrs by broth microdilution method; conditions: KCTC 5191, 24 h; summary of the method: as §1
Streptococcus pneumoniae = assay: Antibacterial activity against Streptococcus pneumoniae KCTC 5412 after 24 hrs by broth microdilution method; conditions: KCTC 5412, 24 h
Summary of the method: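 Broth microdilution with cells grown in Todd–Hewitt medium instead of Mueller–Hinton broth. Cells at 10^5/mL, 0.2 mL/well. Test samples prepared in DMSO (final ≤0.05%), with 0.05% DMSO as vehicle control. Serial 2-fold dilutions, 24 h at 37 °C. Growth read as absorbance at 650 nm. MIC is the lowest concentration giving complete growth inhibition, done in triplicate.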

Pseudomonas aeruginosa = assay: Antibacterial activity against Pseudomonas aeruginosa KCTC 2004 after 24 hrs by broth microdilution method; conditions: KCTC 2004, 24 h; summary of the method: as §1

Compound | MIC (Bacillus subtilis) [µg/mL] | MIC (Escherichia coli) [µg/mL] | MIC (Staphylococcus aureus [1]) [µg/mL] | MIC (Staphylococcus aureus [2]) [µg/mL] | MIC (Staphylococcus aureus [3]) [µg/mL] | MIC (Enterococcus faecalis) [µg/mL] | MIC (Streptococcus pneumoniae) [µg/mL] | MIC (Pseudomonas aeruginosa) [µg/mL]
CC[C@@H](C)[C@@H]1NC(=O)[C@@H](CCC(C)C)NC(=O)[C@@H](C(C)C)NC(=O)[C@H](Cc2c[nH]c3ccc(Cl)cc23)NC(=O)[C@@H]([C@@H](O)C(N)=O)NC(=O)[C@H](CCCN)NC1=O | 8 (≈ 9.95 µM) | 128 (≈ 159 µM) | 16 (≈ 19.9 µM) | 8 (≈ 9.95 µM) | 16 (≈ 19.9 µM) | 8 (≈ 9.95 µM) | 16 (≈ 19.9 µM) | 128 (≈ 159 µM)
CC[C@@H](C)[C@@H]1NC(=O)[C@@H](CC(C)C)NC(=O)[C@@H](C(C)C)NC(=O)[C@H](Cc2c[nH]c3ccc(Cl)cc23)NC(=O)[C@@H]([C@@H](O)C(N)=O)NC(=O)[C@H](CCCN)NC1=O (cyclo([Orn][dAsn(3R-OH)][Trp(5-Cl)][dV][dL][aIle])) | 8 (≈ 10.1 µM) | 64 (≈ 81 µM) | 32 (≈ 40.5 µM) | 16 (≈ 20.2 µM) | 16 (≈ 20.2 µM) | 8 (≈ 10.1 µM) | 8 (≈ 10.1 µM) | 128 (≈ 162 µM)
O=C(O)c1cn(C2CC2)c2cc(N3CCNCC3)c(F)cc2c1=O [CIPROFLOXACIN] | 0.015 (≈ 0.0453 µM) | 64 (≈ 193 µM) | 4 (≈ 12.1 µM) | 32 (≈ 96.6 µM) | – | 1 (≈ 3.02 µM) | – | –
